These results are taken from publication PMC6049601 (International Journal of Nanomedicine, 2018).

Series [1] in a line: Oral bioavailability / pharmacokinetic study in rats. The following applies: Sprague-Dawley, rat, plasma, iv, 8 mg/kg. The class given is in vivo, Sprague-Dawley (SD) rats. Summed up: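 Sprague-Dawley rats (220 ± 20 g, n = 5) were fasted overnight with water allowed, then given test compound solution i.v. at 8 mg/kg. Tail-vein blood was drawn into heparinised tubes at 0.133–12 h. Plasma was extracted with acetonitrile, dried at 30°C, reconstituted in 50% acetonitrile and run on UPLC-QTOF/MS (0.1% formic acid water/acetonitrile gradient). Parameters came from noncompartmental analysis.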

In series [2] the test system is TNF-α in LPS-induced RAW 264.7 cells. As to the kind of experiment: In vitro anti-inflammatory effect: TNF-α. Type of series: cell-based, Mouse. The conditions noted are these: 25 μg/mL, LPS 1 μg/mL, 24 h. The procedure, abridged: (§1)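 RAW 264.7 mouse macrophages grown in RPMI-1640 with 10% FBS at 37°C, 5% CO2, seeded at 2 × 10^5 cells/well. Cells were exposed to LPS (1 μg/mL) with or without test formulation for 24 h; medium-only and LPS-only wells served as control and model. Supernatants were cleared at 10,000 rpm, 4°C. TNF-α, IL-6 and NO were measured by ELISA kits; mean ± SD, n = 3.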

Series [3] deals with IL-6 in LPS-induced RAW 264.7 cells. As to the kind of experiment: In vitro anti-inflammatory effect: IL-6. Type of series: cell-based, Mouse. The conditions noted are these: 25 μg/mL, LPS 1 μg/mL, 24 h. The procedure, abridged:
as §1

Series [4] in a line: In vitro release study by dialysis bag method. Type of series: physicochemical. The conditions noted are these: solution formulation, water with 1% Tween 80, 37°C. The procedure, abridged:
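Test compound was dissolved in water/ethanol/PEG400 (20/40/40, v/v/v). Samples equivalent to 10 mg were sealed in dialysis bags (MWCO ~14,000) and dialysed against 100 mL purified water containing 1% Tween 80 at 37°C. Medium aliquots were taken at set times and replaced with fresh medium, diluted with methanol and assayed by HPLC. Cumulative release percentage was plotted against time.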

For series [5], the system named is Caco-2 cells. As to the kind of experiment: Cellular uptake in Caco-2 cells. The conditions noted are these: Caco-2, 20 μg/mL, 1, 2 and 4 h. The class given is cell-based.
Series [6] deals with NO in LPS-induced RAW 264.7 cells. The experiment in a line: In vitro anti-inflammatory effect: NO. The conditions noted are these: 25 μg/mL, LPS 1 μg/mL, 24 h. Type of series: cell-based, Mouse. Summed up:
as §1

In general, AUC(0-t) refers to the area under the concentration-time curve up to a stated or last time point. As a reminder, the Cmax is the highest concentration seen after dosing. For orientation: MRT inf means the average time that molecules of a dose stay in the body. By Tmax is commonly meant the time at which the peak concentration occurs. In the case of `Oc1ccc(/C=C/c2cc(O)cc(O)c2)cc1` [Free RES, Resveratrol], in series [1], the AUC(0-t) was determined as 902 ± 33.7 ng·h/mL, the Cmax came out at 974 ± 302 ng/mL, the MRT inf was determined as 5.27 ± 0.931 h and the Tmax was 7.98 ± 3.24 min. Besides, the “Effect on TNF-α compared to the LPS model” value in series [2] was “substantially suppressed”. For the same molecule, the “Effect on IL-6 compared to the LPS model” value in series [3] is “substantially suppressed”. In series [4], the In vitro release result is “released completely in a very short time”. In addition, the “Cellular uptake (intracellular RES concentration)” value in series [5] is given as “rapid cellular uptake relative to RES-NPs”. Further, the “Effect on NO compared to the LPS model” value in series [6] was “substantially suppressed”.
